Source: PubChem
An excerpt weighted towards active compounds, which were near 3% of everything screened.
UBC13 inh: inhibitors of human UBC13 polyubiquitin chain formation; TR-FRET; 330,000 compounds, 0.47% hits; inhibition, % at 20 µM; in the data active means inhibition above about 45%, passing the limit was not always enough
Apaf1 inhib: inhibitors of human Apaf-1 apoptosome. reconstituted apoptosome caspase-3 activity, DEVD-Rh110 fluorescence. inhibition, % at 20 µM. 330,000 compounds, 0.71% hits. AID 489030; active means inhibition of at least 40% at 20 µM;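 further: plate controls were DMSO wells for no effect and DEVD-CHO caspase inhibitor wells for full effect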
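System: reconstituted apoptosome with Apaf-1, cytochrome c, caspase-9, procaspase-3, dATP; Signal: Rh110 fluorescence intensity; Schedule: 30 min compound preincubation, 50 min activation, room temperature; Reagent: cytochrome c trigger plus (Z-DEVD)2-Rh110 caspase-3 substrate.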
MEKK2 WT-MEK5: raises or lowers MEK5 binding to wildtype human MEKK2 PB1 domain; Q9Y2U5; bead flow cytometry, Alexa488-MEK5 binding to MEKK2 WT; actives lie on both sides; binding response (% of control), % at 10 µM; 290,000 compounds, 1.1% hits; in the data active means binding response below about 67% or above about 130%
MEKK3 PB1 HTS: modulators (inhibitors or enhancers) of MEK5 binding to human MEKK3 PB1 domain | binding response (% of control), % at 10 µM | 290,000 compounds, 1.4% hits | Q99759 | bead-based flow cytometry, Alexa488-MEK5 binding to MEKK3; actives lie on both sides; 0 = blocked by unlabeled MEK5, 100 = vehicle;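 active means binding response more than 3 SD above or below the average of its plate-row segment, actives on both sides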;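 further: Alexa488 bead fluorescence after subtracting the streptavidin-only scavenger bead signal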
UCH37 DUB inh: blocks the human deubiquitinase UCH37; purified proteasome/UCH37, Ub-AMC cleavage fluorescence; inhibition, % (no concentration beside the values); 330,000 compounds, 0.33% hits; AID 588478;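 active means mean inhibition over replicate wells above about 20%, limit read from the data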;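 further: 0% = compound-free wells with enzyme and 100% = wells lacking proteasome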
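Material: Human UCH37 enzyme supplied as purified proteasome complex | Schedule: 30 min preincubation with enzyme, 25 min cleavage at room temperature | Detection: AMC fluorescence 355/460 nm | Measure: % inhibition of Ub-AMC cleavage fluorescence | Controls: Wells without proteasome as full block, compound-free enzyme plus substrate as uninhibited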
MEKK2 mut-MEK5: signal of MEK5 binding to mutant human MEKK2 PB1 domain; bead flow cytometry, Alexa488-MEK5 binding to MEKK2 mutant; percent response, % at 10 µM; AID 1530; 290,000 compounds, 0.35% hits; in the data active means percent response above about 24%, passing the limit was not always enough
MEKK2wt confirm: raises or lowers MEK5 binding to wildtype human MEKK2, retest; shares compounds with MEKK3 PB1 HTS; bead flow cytometry, Alexa488-MEK5 binding to MEKK2 WT; actives lie on both sides; binding response (% of control), % at 10 µM; 5,900 compounds, 2.4% hits; AID 1892; in the data active means binding response below about 16% or above about 210%; inactive means in between
MEKK2mut-MEK5: signal of MEK5 binding to mutant human MEKK2, retest. 5,900 compounds, 2% hits. percent response, % at 10 µM. bead flow cytometry, Alexa488-MEK5 binding to MEKK2 mutant. shares compounds with MEKK3 PB1 HTS; in the data active means percent response mostly above about 71%, no sharp cut-off; inactive means mostly below about 38%;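 further: higher means compound restores mutant binding toward wildtype level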
MEKK3-MEK5 inh: MEKK3-MEK5 PB1 inhibition, single concentration confirmation; shares compounds with MEKK3 PB1 HTS; bead flow cytometry, Alexa488-MEK5 binding to MEKK3; hits give low values; binding response (% of control), % at 10 µM; 5,900 compounds, 1.8% hits; AID 1894;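 active means binding response below 72% of control, or above a set upper limit, though filed actives all read lower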;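 further: 100% = DMSO only wells and 0% = binding blocked by excess unlabeled MEK5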
An asterisk follows results filed as active; [ ] = remark or other dose.

`O=CN1CCN(C(C(=O)NC2CCCCC2)c2cc3c(cc2[N+](=O)[O-])OCO3)CC1` (centres undefined) gave UBC13 inh -11, Apaf1 inhib 14, MEKK2 WT-MEK5 66, MEKK3 PB1 HTS 67, UCH37 DUB inh -5 and MEKK2 mut-MEK5 -16.
Screening Cc1ccc2cc(C#N)c(SCC(=O)N3CCCC3)nc2c1 returned UBC13 inh 24, Apaf1 inhib -22, MEKK2 WT-MEK5 43*[inhibitor], MEKK3 PB1 HTS 45*[inhibitor], UCH37 DUB inh 6, MEKK2 mut-MEK5 -11, MEKK2wt confirm 94, MEKK2mut-MEK5 -8 and MEKK3-MEK5 inh 95.
Screening Cc1cc(SCC#N)nc2ccccc12 returned UBC13 inh 0, Apaf1 inhib -16, MEKK2 WT-MEK5 104, MEKK3 PB1 HTS 100, UCH37 DUB inh 2 and MEKK2 mut-MEK5 3.
For Cc1ccccc1Nc1ncnc2[nH]ncc12 the results were UCH37 DUB inh 5.
Screening COc1ccc(C(=O)Nc2nc3nccc(-c4ccccc4)n3n2)cc1 returned UBC13 inh -8, Apaf1 inhib 2, MEKK2 WT-MEK5 108, MEKK3 PB1 HTS 180*, UCH37 DUB inh 0, MEKK2 mut-MEK5 1, MEKK2wt confirm 102, MEKK2mut-MEK5 4 and MEKK3-MEK5 inh 103.
`CCOC(=O)c1c(CSC(=N)N)n(C)c2cc(Br)c(OC(C)=O)cc12` gave UBC13 inh 32, Apaf1 inhib -7, MEKK2 WT-MEK5 119, MEKK3 PB1 HTS 99, UCH37 DUB inh 6 and MEKK2 mut-MEK5 0.
`COc1ccc(-c2csc(NC(=O)C3CCCCN3S(=O)(=O)c3ccccc3)n2)cc1` (centres undefined) gave UBC13 inh -11, Apaf1 inhib 19, MEKK2 WT-MEK5 90, MEKK3 PB1 HTS 80*[inhibitor], UCH37 DUB inh 1, MEKK2 mut-MEK5 -6, MEKK2wt confirm 95, MEKK2mut-MEK5 -5 and MEKK3-MEK5 inh 95.
Cc1ccc(N=Cc2sc(O)c3ccccc23)c(C)c1 was read as UBC13 inh -34, Apaf1 inhib 11, MEKK2 WT-MEK5 135*, MEKK3 PB1 HTS 119, UCH37 DUB inh 1, MEKK2 mut-MEK5 7, MEKK2wt confirm 113, MEKK2mut-MEK5 7 and MEKK3-MEK5 inh 109.
For COc1ccccc1C(c1nnnn1CC1CCCO1)N1CCC(C(N)=O)CC1 (centres undefined) the results were UBC13 inh 9, Apaf1 inhib 0, MEKK2 WT-MEK5 85, MEKK3 PB1 HTS 74*[inhibitor], UCH37 DUB inh 8, MEKK2 mut-MEK5 -5, MEKK2wt confirm 103, MEKK2mut-MEK5 -3 and MEKK3-MEK5 inh 99.
For CC(C)n1cc(CN2CCN(C)C(CCO)C2)c2ccccc21 (centres undefined) the results were UBC13 inh -7, Apaf1 inhib 1, MEKK2 WT-MEK5 112, MEKK3 PB1 HTS 110, UCH37 DUB inh 2, MEKK2 mut-MEK5 24*, MEKK2wt confirm 104, MEKK2mut-MEK5 3 and MEKK3-MEK5 inh 105.
Screening O=C(CC1C(=O)NCCN1CC1CCCCC1)NCc1ccc(Cl)cc1 (centres undefined) returned UBC13 inh 10, Apaf1 inhib 19, MEKK2 WT-MEK5 147*, MEKK3 PB1 HTS 117, UCH37 DUB inh -1, MEKK2 mut-MEK5 26, MEKK2wt confirm 118, MEKK2mut-MEK5 12 and MEKK3-MEK5 inh 106.
